Measurements as given in ChEMBL document CHEMBL1126775, “A pharmacological, crystallographic, and quantum chemical study of new inotropic agents” (J Med Chem, 1993).
Where “and” joins values, the source holds several entries; their conditions need not be identical. Equal values may be shown once.

Key:
[1] = species: Cavia porcellus; experiment: Inotropic response in electrically driven left atrium from reserpine-treated guinea pig without VER at the concentration of 10 e-5 M; type: functional, Cardiac atrium
Procedure, shortened: (§1)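 Control arm without verapamil: left atrium from reserpinized guinea pigs (2 mg/kg ip, 48 and 24 h before), tyramine-unresponsive, paced at 1.5 Hz (3-ms pulses). Agents added cumulatively after 90 min equilibration, recorded 5 min each. Isometric developed tension as % increase over control; seven assays from seven experiments.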

[2] = species: Cavia porcellus; experiment: Inotropic effect in electrically driven left atrium from reserpine-treated guinea pig at the concentration of 2 x 10 e-3 M; type: functional, Cardiac atrium
Procedure, shortened: (§2)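 Atria from reserpine-pretreated guinea pigs (2 mg/kg ip, 48 and 24 h), tyramine-unresponsive only. Left atrium loaded 0.5 g, paced at 1.5 Hz with 3-ms square pulses at 10–20% above threshold. Equilibrated 90 min. Agents added cumulatively, 5 min per concentration. Isometric developed tension expressed as % increase over control.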

[3] = species: Cavia porcellus; experiment: Inotropic response in electrically driven left atrium from reserpine-treated guinea pig without ADA at the concentration of 10 e-4 M; type: functional, Cardiac atrium
Procedure, shortened: (§3)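 Control arm: electrically driven left atrium (1.5 Hz, 3-ms pulses, 0.5 g load) from guinea pigs given reserpine 2 mg/kg ip at 48 and 24 h, tyramine-unresponsive; no adenosine deaminase. Cumulative additions after 90 min equilibration, 5 min per concentration. Isometric developed tension, % over control; six assays from six experiments.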

[4] = species: Cavia porcellus; experiment: Inotropic effect in electrically driven left atrium from reserpine-treated guinea pig at the concentration of 5 x 10 e-4 M; type: functional, Cardiac atrium; procedure, shortened: as §2
[5] = species: Cavia porcellus; experiment: Effect on frequency rate of spontaneously beating atria from reserpine treated guinea pigs at the concentration of 5 x 10 e-4 M; type: functional
[6] = species: Cavia porcellus; experiment: Inotropic effect in electrically driven left atrium from reserpine-treated guinea pig at the concentration of 10 e-5 M; type: functional, Cardiac atrium; procedure, shortened: as §2
[7] = species: Cavia porcellus; experiment: Inotropic effect in electrically driven left atrium from reserpine-treated guinea pig without 8-phenyl theophylline at the concentration of 10 e-5 M; type: functional, Cardiac atrium
Procedure, shortened: (§4)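 Paced left atrium from reserpine-pretreated, tyramine-unresponsive guinea pigs (0.5 g load, 1.5 Hz, 3-ms pulses). Cumulative additions of agent, 5 min each, with no 8-phenyltheophylline present. Developed tension as % increase over control. Mean ± SEM of six assays from six experiments; Student's t test against the 8-phenyltheophylline-treated preparations.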

[8] = species: Cavia porcellus; experiment: Inotropic effect in electrically driven left atrium from reserpine-treated guinea pig without 8-phenyl theophylline at the concentration of 10 e-4 M; type: functional, Cardiac atrium; procedure, shortened: as §4
[9] = species: Cavia porcellus; experiment: Inotropic response in electrically driven left atrium from reserpine-treated guinea pig with ADA (2 units/ml) at the concentration of 5 x 10 e-4 M; type: functional, Cardiac atrium
Procedure, shortened: (§5)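 Reserpinized guinea pigs (2 mg/kg ip, 48 and 24 h before death), tyramine-unresponsive atria. Electrically driven left atrium (1.5 Hz, 3-ms pulses, 0.5 g load) preincubated 20 min with adenosine deaminase after 90 min equilibration. Agents added cumulatively, 5 min per concentration. Developed tension recorded isometrically, % increase over control or % inhibition; six assays from six experiments, Student's t test.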

[10] = species: Cavia porcellus; experiment: Inotropic response in electrically driven left atrium from reserpine-treated guinea pig without ADA at the concentration of 5 x 10 e-5 M; type: functional, Cardiac atrium; procedure, shortened: as §3
[11] = species: Cavia porcellus; experiment: Inotropic response in electrically driven left atrium from reserpine-treated guinea pig with VER (10 e-7) at the concentration of 10 e-4 M; type: functional, Cardiac atrium
Procedure, shortened: (§6)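 Left atrium from reserpine-treated guinea pigs (2 mg/kg ip, 48 and 24 h prior; tyramine 2 μg/mL check), paced at 1.5 Hz with 3-ms pulses. Verapamil 0.1 μM added 10 min before cumulative agent additions (5 min each), after 90 min equilibration. Isometric developed tension as % increase over control; seven assays from seven experiments.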

[12] = species: Cavia porcellus; experiment: Inotropic response in electrically driven left atrium from reserpine-treated guinea pig with VER (10 e-7) at the concentration of 5 x10 e-5 M; type: functional, Cardiac atrium; procedure, shortened: as §6
[13] = species: Cavia porcellus; experiment: Inotropic effect in electrically driven left atrium from reserpine-treated guinea pig at the concentration of 10 e-4 M; type: functional, Cardiac atrium; procedure, shortened: as §2
[14] = species: Cavia porcellus; experiment: Inotropic response in electrically driven left atrium from reserpine-treated guinea pig with VER (10 e-7) at the concentration of 5 x 10 e-4 M; type: functional, Cardiac atrium; procedure, shortened: as §6
[15] = species: Cavia porcellus; experiment: Effect on frequency rate of spontaneously beating atria from reserpine treated guinea pigs at the concentration of 2 x 10 e-3 M; type: functional
[16] = species: Cavia porcellus; experiment: Inotropic response in electrically driven left atrium from reserpine-treated guinea pig without ADA at the concentration of 10 e-3 M; type: functional, Cardiac atrium; procedure, shortened: as §3
[17] = species: Cavia porcellus; experiment: Inotropic response in electrically driven left atrium from reserpine-treated guinea pig without ADA at the concentration of 2 x 10 e-3 M; type: functional, Cardiac atrium; procedure, shortened: as §3
[18] = species: Cavia porcellus; experiment: Inotropic response in electrically driven left atrium from reserpine-treated guinea pig without VER at the concentration of 5 x 10 e-5 M; type: functional, Cardiac atrium; procedure, shortened: as §1
[19] = species: Cavia porcellus; experiment: Effect on contractile force of spontaneously beating atria from reserpine treated guinea pigs at the concentration of 5x 10 e-4 M; type: functional
[20] = species: Cavia porcellus; experiment: Effect on frequency rate of spontaneously beating atria from reserpine treated guinea pigs at the concentration of 10 e-5 M; type: functional
[21] = species: Cavia porcellus; experiment: Inotropic response in electrically driven left atrium from reserpine-treated guinea pig with ADA (2 units/ml) at the concentration of 2 x 10 e-3 M; type: functional, Cardiac atrium; procedure, shortened: as §5
[22] = species: Cavia porcellus; experiment: Inotropic effect in electrically driven left atrium from reserpine-treated guinea pig at the concentration of 10 e-3 M; type: functional, Cardiac atrium; procedure, shortened: as §2
[23] = Logarithm of the sum of contributions of each atom to the total lipophilicity of the molecule; type: physicochemical; settings: octanol/water
[24] = species: Cavia porcellus; experiment: Effect on contractile force of spontaneously beating atria from reserpine treated guinea pigs at the concentration of 2 x 10 e-3 M; type: functional
[25] = species: Cavia porcellus; experiment: Inotropic response in electrically driven left atrium from reserpine-treated guinea pig with VER (10 e-7) at the concentration of 10 e-3 M; type: functional, Cardiac atrium; procedure, shortened: as §6
[26] = species: Cavia porcellus; experiment: Inotropic effect in electrically driven left atrium from reserpine-treated guinea pig at the concentration of 5 x 10 e-5 M; type: functional, Cardiac atrium; procedure, shortened: as §2
[27] = species: Cavia porcellus; experiment: Inotropic response in electrically driven left atrium from reserpine-treated guinea pig with ADA (2 units/ml) at the concentration of 10 e-3 M; type: functional, Cardiac atrium; procedure, shortened: as §5
[28] = species: Cavia porcellus; experiment: Effect on contractile force of spontaneously beating atria from reserpine treated guinea pigs at the concentration of 10 e-5 M; type: functional
[29] = species: Cavia porcellus; experiment: Effect on frequency rate of spontaneously beating atria from reserpine treated guinea pigs at the concentration of 10 e-4 M; type: functional
[30] = species: Cavia porcellus; experiment: Inotropic effect in electrically driven left atrium from reserpine-treated guinea pig without 8-phenyl theophylline at the concentration of 5 x 10 e-4 M; type: functional, Cardiac atrium; procedure, shortened: as §4
[31] = species: Cavia porcellus; experiment: Inotropic response in electrically driven left atrium from reserpine-treated guinea pig with ADA (2 units/ml) at the concentration of 10 e-4 M; type: functional, Cardiac atrium; procedure, shortened: as §5
[32] = species: Cavia porcellus; experiment: Inotropic effect in electrically driven left atrium from reserpine-treated guinea pig without 8-phenyl theophylline at the concentration of 2 x 10 e-3 M; type: functional, Cardiac atrium; procedure, shortened: as §4
[33] = species: Cavia porcellus; experiment: Inotropic response in electrically driven left atrium from reserpine-treated guinea pig without VER at the concentration of 10 e-4 M; type: functional, Cardiac atrium; procedure, shortened: as §1
[34] = species: Cavia porcellus; experiment: Inotropic effect in electrically driven left atrium from reserpine-treated guinea pig without 8-phenyl theophylline at the concentration of 10 e-3 M; type: functional, Cardiac atrium; procedure, shortened: as §4
[35] = species: Cavia porcellus; experiment: Inotropic response in electrically driven left atrium from reserpine-treated guinea pig without VER at the concentration of 2 x 10 e-3 M; type: functional, Cardiac atrium; procedure, shortened: as §1
[36] = species: Cavia porcellus; experiment: Inotropic response in electrically driven left atrium from reserpine-treated guinea pig without VER at the concentration of 10 e-3 M; type: functional, Cardiac atrium; procedure, shortened: as §1

| SMILES | Increase [1] [%] | Increase [2] [%] | Increase [3] [%] | Increase [4] [%] | Increase [5] [%] | Increase [6] [%] | Increase [7] [%] | Increase [8] [%] | Increase [9] [%] | Increase [10] [%] | Increase [11] [%] | Increase [12] [%] | Increase [13] [%] | Increase [14] [%] | Increase [15] [%] | Increase [16] [%] | Increase [17] [%] | Increase [18] [%] | Increase [19] [%] | Increase [20] | further results |
| --- | --- | --- | --- | --- | --- | --- | --- | --- | --- | --- | --- | --- | --- | --- | --- | --- | --- | --- | --- | --- | --- |
| CC(=O)c1cc(C#N)c(O)nc1C | 18.83 | 67.13 | 12.61 | 48.67 | 11.61 | 12.64 | 12.62 | 28.87 | 20.37 | 13.32 | 28.47 | 19.5 | 38.06 | 55.47 | 22.98 | 42.05 | 84.6 | 28.29 | 57.22 | 0.23% and 1.35% | Increase [21]: 80.21%; Increase [22]: 58.73%; logP [23]: -0.1; Increase [24]: 64.11%; Increase [25]: 66.4%; Increase [26]: 25.17%; Increase [27]: 37.93%; Increase [28]: 13.9%; Increase [29]: 6.62%; Increase [30]: 48.18%; Increase [31]: 10.08%; Increase [32]: 62.73%; Increase [33]: 37.34%; Increase [34]: 56.71%; Increase [35]: 94.47%; Increase [36]: 77.46% |
| CC1CC(=O)c2ccc(O)nc2C1 (configuration not stated) | 5.76 | 93.66 | 27.6 | 37.23 | 13.45 | 6.31 | 4.64 | 24.77 | 14.35 | 25 | 2.43 | 2.45 | 26.62 | 14.7 | 26.44 | 46.19 | 67.12 | 11.6 | 39.48 | 2.63% and 3.21% | Increase [21]: 39.98%; Increase [22]: 48.86%; logP [23]: 0.45; Increase [24]: 80.98%; Increase [25]: 23.78%; Increase [26]: 19.17%; Increase [27]: 20.63%; Increase [28]: 4.28%; Increase [29]: 3.29%; Increase [30]: 38.88%; Increase [31]: 9.12%; Increase [32]: 87.6%; Increase [33]: 17.96%; Increase [34]: 56.72%; Increase [35]: 75.51%; Increase [36]: 45.89% |
